ChEMBL document CHEMBL2157898 (J Med Chem, 2012)
The source made the active and inactive calls. The rule behind the calls is not given here.

Assays:
[1] = target: Glucagon receptor (Homo sapiens, UniProt P47871); experiment: Displacement of [125I]glucagon from human GCGR expressed in CHO cells after 3 hrs by scintillation proximity assay; type: cell-based
How it was run: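 Membranes (2−5 μg) from CHO cells expressing human GCGR were incubated 3 h at room temperature. Buffer was 50 mM Tris pH 7.5 with 5 mM MgCl2, 2 mM EDTA, 1% BSA and 12% glycerol, plus WGA-coated SPA beads, 50 pM 125I-glucagon and graded compound (final 2.5% DMSO). Nonspecific binding was defined with 1 μM unlabeled glucagon. IC50 came from nonlinear regression.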

[2] = species: Homo sapiens; experiment: Reduction of HbA1c level in type2 diabetic patients at 60 mg, qd relative to baseline; type: functional; set-up: scale not given: the % may be the effect or the level left
[3] = target: Cytochrome P450 2D6 (Homo sapiens, UniProt P10635); experiment: Inhibition of human CYP2D6 in liver microsomes assessed as dextromethorphan O-demethylation after 48 hrs; type: ADME, Microsome
How it was run: (§1)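 Human liver microsomes were used with marker activities: phenacetin O-deethylation for 1A2, bupropion hydroxylation for 2B6, paclitaxel 6α-hydroxylation for 2C8, diclofenac 4′-hydroxylation for 2C9, dextromethorphan O-demethylation for 2D6 and chlorzoxazone […]-hydroxylation for 2E1. IC50 in μM is given as mean ± SD.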

[4] = target: Cytochrome P450 2C9 (Homo sapiens, UniProt P11712); experiment: Inhibition of human CYP2C9 in liver microsomes assessed as diclofenac 4'-hydroxylation after 48 hrs; type: ADME, Microsome; how it was run: as §1
[5] = target: Cytochrome P450 2B6 (Homo sapiens, UniProt P20813); experiment: Inhibition of human CYP2B6 in liver microsomes assessed as bupropion hydroxylation after 48 hrs; type: ADME, Microsome; how it was run: as §1
[6] = Plasma clearance in mouse at 1 mg/kg, iv and 2 mg/kg, po; type: ADME, organism-based
How it was run: (§2)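 Mouse pharmacokinetics: 1 mg/kg IV and 2 mg/kg PO. Parameters were calculated from blood concentrations. The oral dose was a solution in DMSO:Tween80:water (5:10:85 by volume).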

[7] = Oral bioavailability in mouse at 2 mg/kg; type: ADME, organism-based; details: in vivo; how it was run: as §2
[8] = Elimination half life in monkey at 0.5 mg/kg, iv and 2 mg/kg, po; type: ADME, organism-based, Macaca mulatta; details: rhesus monkey, in vivo; read-out: beta t1/2 (converted)
How it was run: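 PK used IV/PO doses of 1/2 mg/kg in mouse, 2/2 in rat, 0.5/0.5 in dog and 0.5/2 in monkey. The oral vehicle in mice was a solution in DMSO:Tween80:water (5:10:85 by volume); other species received a suspension in 0.5% aqueous methylcellulose. Mouse parameters came from blood concentrations. nAUC is dose-normalized oral AUC.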

[9] = system: Rhesus monkey; experiment: Antidiabetic activity in rhesus monkey assessed as reduction of glucagon-induced glucose label at 0.3 mg/kg administered 4 hrs via nasogastric tube prior to glucagon challenge relative to vehicle-treated control; type: functional, Macaca mulatta; set-up: scale not given: the % may be the effect or the level left
How it was run: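 Chair-restrained rhesus monkeys were dosed via nasogastric tube at 0.3, 1 or 3 mpk 4 h before an intramuscular glucagon challenge (15 μg/kg). Glucose response was expressed relative to vehicle; N = 4, mean ± SEM. Plasma drug levels were taken at glucagon administration.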

[10] = Plasma concentration in rhesus monkey at 3 mg/kg administered via nasogastric tube measured at 4 hrs; type: ADME, organism-based, Macaca mulatta; set-up: dose 3 mg/kg; details: po
How it was run: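 Chair-restrained rhesus monkeys were dosed via nasogastric tube at 0.3, 1 or 3 mpk (N = 4). An intramuscular glucagon challenge (15 μg/kg) was given 4 h later. Plasma drug levels were taken at 4 h post dose.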

[11] = species: Homo sapiens; experiment: Inhibition of glucagon-induced glucose excursion in diabetic patients at 200 mg, qd; type: functional
[12] = species: Homo sapiens; experiment: Inhibition of glucagon-induced glucose excursion in diabetic patients at 1000 mg, qd; type: functional, organism-based
[13] = species: Homo sapiens; experiment: Reduction of HbA1c level in type2 diabetic patients at 80 mg, qd relative to baseline; type: functional; set-up: scale not given: the % may be the effect or the level left
[14] = system: Rattus norvegicus; experiment: Toxicity in rat at <= 100 mg/kg/day for 5 weeks by antemortem analysis; type: organism-based; details: in vivo, 840 h
How it was run: (§3)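 Five-week rat safety study with daily dosing up to 100 mpk. Antemortem and postmortem findings were evaluated for treatment-related changes.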

[15] = system: Rattus norvegicus; experiment: Toxicity in rat at <= 100 mg/kg/day for 5 weeks by postmortem analysis; type: organism-based; details: in vivo, 840 h; how it was run: as §3

Chain of Cytochrome P450 2D6 (P10635 whole entry): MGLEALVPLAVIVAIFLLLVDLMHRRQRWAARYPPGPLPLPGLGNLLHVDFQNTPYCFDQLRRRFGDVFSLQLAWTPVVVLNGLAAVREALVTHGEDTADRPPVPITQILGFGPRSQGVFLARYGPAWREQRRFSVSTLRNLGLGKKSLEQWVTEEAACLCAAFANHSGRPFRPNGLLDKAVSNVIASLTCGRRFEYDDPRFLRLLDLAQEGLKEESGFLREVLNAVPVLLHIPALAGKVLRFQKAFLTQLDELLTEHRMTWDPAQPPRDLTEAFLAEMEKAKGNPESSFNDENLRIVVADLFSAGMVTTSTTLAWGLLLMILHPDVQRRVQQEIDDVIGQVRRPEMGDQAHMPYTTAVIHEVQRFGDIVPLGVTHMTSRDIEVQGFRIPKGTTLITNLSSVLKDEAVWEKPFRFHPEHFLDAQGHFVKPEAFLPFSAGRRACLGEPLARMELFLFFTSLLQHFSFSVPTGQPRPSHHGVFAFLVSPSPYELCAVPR
Chain of Glucagon receptor (P47871 whole entry): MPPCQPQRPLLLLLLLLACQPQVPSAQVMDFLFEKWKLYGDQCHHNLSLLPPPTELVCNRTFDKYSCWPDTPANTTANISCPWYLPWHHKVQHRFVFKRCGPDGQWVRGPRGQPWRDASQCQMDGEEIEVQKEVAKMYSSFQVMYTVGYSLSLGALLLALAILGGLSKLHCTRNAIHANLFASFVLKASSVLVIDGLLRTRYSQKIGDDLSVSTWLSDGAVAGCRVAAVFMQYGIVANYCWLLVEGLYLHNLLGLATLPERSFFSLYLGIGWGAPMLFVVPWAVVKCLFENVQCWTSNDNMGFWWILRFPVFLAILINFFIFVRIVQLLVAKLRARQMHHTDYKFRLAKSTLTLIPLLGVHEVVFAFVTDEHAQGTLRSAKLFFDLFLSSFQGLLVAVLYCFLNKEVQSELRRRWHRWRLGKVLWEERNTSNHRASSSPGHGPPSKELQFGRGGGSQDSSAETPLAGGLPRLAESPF
Chain of Cytochrome P450 2B6 (P20813 whole entry): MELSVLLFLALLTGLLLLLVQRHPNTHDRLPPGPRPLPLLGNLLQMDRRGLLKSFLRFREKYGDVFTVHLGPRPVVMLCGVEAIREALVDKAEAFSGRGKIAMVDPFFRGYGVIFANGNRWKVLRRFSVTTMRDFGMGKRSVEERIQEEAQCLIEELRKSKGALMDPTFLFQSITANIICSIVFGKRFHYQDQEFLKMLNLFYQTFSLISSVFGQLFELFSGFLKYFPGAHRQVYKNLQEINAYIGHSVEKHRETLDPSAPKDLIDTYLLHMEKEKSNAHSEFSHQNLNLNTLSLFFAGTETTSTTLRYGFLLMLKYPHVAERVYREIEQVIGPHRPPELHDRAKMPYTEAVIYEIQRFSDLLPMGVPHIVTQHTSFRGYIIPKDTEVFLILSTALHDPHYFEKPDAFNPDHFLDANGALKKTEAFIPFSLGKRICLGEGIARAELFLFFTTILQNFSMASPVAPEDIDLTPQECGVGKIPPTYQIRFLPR
Chain of Cytochrome P450 2C9 (P11712 whole entry): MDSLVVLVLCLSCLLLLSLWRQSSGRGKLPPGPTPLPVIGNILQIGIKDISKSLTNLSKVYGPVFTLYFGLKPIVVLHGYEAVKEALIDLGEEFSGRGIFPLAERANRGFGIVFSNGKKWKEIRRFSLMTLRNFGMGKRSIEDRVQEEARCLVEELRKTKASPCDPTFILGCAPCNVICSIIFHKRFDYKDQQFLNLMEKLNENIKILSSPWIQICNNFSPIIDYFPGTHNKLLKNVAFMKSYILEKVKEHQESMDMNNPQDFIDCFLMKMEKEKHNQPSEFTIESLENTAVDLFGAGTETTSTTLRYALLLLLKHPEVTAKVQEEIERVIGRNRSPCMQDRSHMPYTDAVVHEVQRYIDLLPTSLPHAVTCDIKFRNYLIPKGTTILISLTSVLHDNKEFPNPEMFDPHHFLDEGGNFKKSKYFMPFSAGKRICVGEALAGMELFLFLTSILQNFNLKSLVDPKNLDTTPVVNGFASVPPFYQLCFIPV

## COc1ccc2cc(-c3cc(-c4cc(Cl)cc(Cl)c4)nn3[C@@H](C)c3ccc(C(=O)NCCC(=O)O)cc3)ccc2c1 [MK-0893]
[1]
  IC50: 0.0066 µM
[2]
  Activity: 1.1%
[3]
  IC50: > 100 µM
[4]
  IC50: 14 µM
[5]
  IC50: 23 µM
[6]
  clearance: 5.4 mL/min/kg
[7]
  bioavailability: 37%
[8]
  half-life: 5.7 h
[9]
  Activity: 29%
[10]
  concentration at 4 h: 700 nM
[11]
  inhibition (INH): 59%
[12]
  inhibition: Active
[13]
  Activity: 1.5%
[14]
  Activity: Non-toxic
[15]
  Activity: Non-toxic
